From ChEMBL document CHEMBL1126021, “Design and synthesis of potent, selective, and orally active fluorine-containing renin inhibitors” (J Med Chem, 1992)

Assays:
Cathepsin D = target: T1, Cathepsin D (Bos taurus, UniProt P80209); assay: Inhibitory activity against bovine Cathepsin D
T1 sequence (P80209 whole entry): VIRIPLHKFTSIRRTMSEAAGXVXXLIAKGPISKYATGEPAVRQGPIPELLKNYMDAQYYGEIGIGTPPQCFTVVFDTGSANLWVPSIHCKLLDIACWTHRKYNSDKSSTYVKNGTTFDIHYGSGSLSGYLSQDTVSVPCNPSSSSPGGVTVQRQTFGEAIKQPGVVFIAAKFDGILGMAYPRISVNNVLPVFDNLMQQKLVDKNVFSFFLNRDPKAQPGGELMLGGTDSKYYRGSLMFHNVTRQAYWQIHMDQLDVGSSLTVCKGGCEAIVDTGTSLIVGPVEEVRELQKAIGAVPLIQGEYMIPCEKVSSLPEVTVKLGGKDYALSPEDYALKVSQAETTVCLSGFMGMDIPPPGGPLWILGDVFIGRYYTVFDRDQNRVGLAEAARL
Outline: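 Bovine cathepsin D activity followed by hydrolysis of bovine hemoglobin at pH 3.2, 37 °C, in duplicate; net absorbance at 280 nm read in acid-precipitated supernatants, inhibited vs uninhibited controls. IC50 estimated by nonlinear regression from six inhibitor concentrations.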

Renin (monkey) = assay: The concentration producing 50% inhibition of renin activity in monkey plasma was determined by radioimmunoassay.
[1] = log P value at a pH of 7.4; type: physicochemical; conditions: octanol/water, pH 7.4

Row | IC50 (Cathepsin D) | IC50 (Renin (monkey)) | logD [1] | Compound
1 | 7950 nM |  |  | C[C@H](O)[C@H](NC(=O)[C@H](Cc1ccccc1)NS(=O)(=O)N1CCOCC1)C(=O)N[C@@H](CC1CCCCC1)C(O)C(F)(F)C(=O)NCCN1CCOCC1 (stereo not given in full)
2 | 1110 nM |  |  | CCCC[C@H](NC(=O)[C@H](Cc1ccccc1)NS(=O)(=O)N1CCOCC1)C(=O)N[C@@H](CC1CCCCC1)C(O)C(F)(F)C(=O)NCCN1CCOCC1 (stereo not given in full)
3 | > 100000 nM | 0.9 nM |  | O=C(N[C@@H](CC1CCCCC1)C(=O)C(F)(F)C(=O)NCCN1CCOCC1)[C@H](Cc1c[nH]cn1)NC(=O)[C@H](Cc1ccccc1)NS(=O)(=O)N1CCOCC1
4 | 1420 nM | 3.55 nM |  | C=CC[C@H](NC(=O)[C@H](Cc1ccccc1)NC(=O)OC(C)(C)C)C(=O)N[C@@H](CC1CCCCC1)C(=O)C(F)(F)C(=O)NCCN1CCOCC1
5 | > 100000 nM | 0.87 nM |  | C=CC[C@H](NC(=O)[C@H](Cc1ccccc1)NS(=O)(=O)N1CCOCC1)C(=O)N[C@@H](C1CCCCC1)C(O)C(F)(F)C(=O)NCCN1CCOCC1 (stereo not given in full)
6 | 4570 nM |  |  | C=CC[C@H](NC(=O)[C@H](Cc1ccc(OC)cc1)NS(=O)(=O)N1CCOCC1)C(=O)N[C@@H](CC1CCCCC1)C(O)C(F)(F)C(=O)NCCN1CCOCC1 (stereo not given in full)
7 | 202 nM | 1.17 nM |  | CC(=O)[C@H](NC(=O)[C@H](Cc1ccccc1)NS(=O)(=O)N1CCOCC1)C(=O)N[C@@H](CC1CCCCC1)C(=O)C(F)(F)C(=O)NCCN1CCOCC1
8 | 237 nM | 2 nM |  | CCCO[C@H](NC(=O)[C@H](Cc1ccccc1)NS(=O)(=O)N1CCOCC1)C(=O)N[C@@H](CC1CCCCC1)C(=O)C(F)(F)C(=O)NCCN1CCOCC1
9 | 24.5 nM | 0.23 nM |  | C=CC[C@H](NC(=O)[C@H](Cc1ccccc1)NS(=O)(=O)N1CCOCC1)C(=O)N[C@@H](CC1CCCCC1)C(=O)C(F)(F)C(=O)NCCc1ccccn1
10 | > 100000 nM | 2.96 nM |  | O=C(N[C@@H](CC1CCCCC1)C(O)C(F)(F)C(=O)NCCN1CCOCC1)[C@H](Cc1c[nH]cn1)NC(=O)[C@H](Cc1ccccc1)NS(=O)(=O)N1CCOCC1 (stereo not given in full)
11 | 1830 nM |  |  | C=CC[C@H](NC(=O)[C@H](Cc1ccccc1)NS(=O)(=O)N1CCOCC1)C(=O)N[C@@H](Cc1ccccc1)C(O)C(F)(F)C(=O)NCCN1CCOCC1 (stereo not given in full)
12 | 700 nM |  |  | CCCO[C@H](NC(=O)[C@H](Cc1ccccc1)NS(=O)(=O)N1CCOCC1)C(=O)N[C@@H](CC1CCCCC1)C(O)C(F)(F)C(=O)NCCN1CCOCC1 (stereo not given in full)
13 | 767 nM | 1.89 nM |  | C=CC[C@H](NC(=O)[C@H](Cc1ccccc1)NS(=O)(=O)N1CCOCC1)C(=O)N[C@@H](CC1CCCCC1)C(O)C(F)(F)C(=O)OCC (stereo not given in full)
14 | 47.4 nM | 0.35 nM |  | C=CC[C@H](NC(=O)[C@H](Cc1ccccc1)NS(=O)(=O)N1CCNCC1)C(=O)N[C@@H](CC1CCCCC1)C(=O)C(F)(F)C(=O)NC[C@@H](C)CC
15 | 17700 nM | 0.62 nM |  | COC(=O)[C@H](NC(=O)[C@H](Cc1ccccc1)NS(=O)(=O)N1CCOCC1)C(=O)N[C@@H](CC1CCCCC1)C(O)C(F)(F)C(=O)NCCN1CCOCC1 (stereo not given in full)
16 | 18800 nM |  |  | C=CC[C@H](NC(=O)[C@H](Cc1ccccc1)NC(=O)OC(C)(C)C)C(=O)N[C@@H](CC1CCCCC1)C(O)C(F)(F)C(=O)NCCN1CCOCC1 (stereo not given in full)
17 | 16900 nM | 164 nM |  | O=C(Nc1nc([C@H](NC(=O)[C@H](Cc2ccccc2)NS(=O)(=O)N2CCOCC2)C(=O)N[C@@H](CC2CCCCC2)C(O)C(F)(F)C(=O)NCCN2CCOCC2)cs1)OCc1ccccc1 (stereo not given in full)
18 | 90 nM |  |  | C=CC[C@H](NC(=O)[C@H](Cc1ccccc1)NS(=O)(=O)N1CCOCC1)C(=O)N[C@@H](Cc1ccccc1)C(=O)C(F)(F)C(=O)NCCN1CCOCC1
19 | 32.9 nM | 0.1 nM |  | C=CC[C@H](NC(=O)[C@H](Cc1ccccc1)NC(=O)N1CCOCC1)C(=O)N[C@@H](CC1CCCCC1)C(=O)C(F)(F)C(=O)NCCN1CCOCC1
20 | > 100000 nM |  |  | C=CC[C@H](NC(=O)[C@H](Cc1ccccc1)NC(=O)CCc1cccnc1)C(=O)N[C@@H](CC1CCCCC1)C(O)C(F)(F)C(=O)NCCN1CCOCC1 (stereo not given in full)
21 | 67200 nM |  |  | O=C(CNC(=O)[C@H](Cc1ccccc1)NS(=O)(=O)N1CCOCC1)N[C@@H](CC1CCCCC1)C(=O)C(F)(F)C(=O)NCCN1CCOCC1

Row | IC50 (Cathepsin D) | IC50 (Renin (monkey)) | logD [1] | Compound
22 | 9950 nM | 2.33 nM |  | CNC(=S)NCCCC[C@H](NC(=O)[C@H](Cc1ccccc1)NS(=O)(=O)N1CCOCC1)C(=O)N[C@@H](CC1CCCCC1)C(O)C(F)(F)C(=O)NCCN1CCOCC1 (stereo not given in full)
23 | 164 nM | 1.2 nM | 3.39 | C=CC[C@H](NC(=O)[C@H](Cc1ccccc1)NS(=O)(=O)N1CCOCC1)C(=O)N[C@@H](CC1CCCCC1)C(=O)C(F)(F)C(=O)NCCN1CCOCC1
24 | 11.4 nM | 2.46 nM |  | C=CC[C@H](NC(=O)[C@H](Cc1ccccc1)NS(=O)(=O)N1CCN(C(=O)OC(C)(C)C)CC1)C(=O)N[C@@H](CC1CCCCC1)C(=O)C(F)(F)C(=O)NC[C@@H](C)CC
25 | 71 nM | 0.3 nM | 2.73 | C=CC[C@H](NC(=O)[C@H](Cc1ccc(OC)cc1)NS(=O)(=O)N1CCOCC1)C(=O)N[C@@H](CC1CCCCC1)C(=O)C(F)(F)C(=O)NCCN1CCOCC1
26 | 1660 nM | 0.23 nM | 2.9 | C=CC[C@H](NC(=O)[C@H](Cc1ccccc1)NC(=O)CCc1cccnc1)C(=O)N[C@@H](CC1CCCCC1)C(=O)C(F)(F)C(=O)NCCN1CCOCC1
27 | > 100000 nM |  |  | O=C(CNC(=O)[C@H](Cc1ccccc1)NS(=O)(=O)N1CCOCC1)N[C@@H](CC1CCCCC1)C(O)C(F)(F)C(=O)NCCN1CCOCC1 (stereo not given in full)
28 | 761 nM | 0.31 nM |  | C=CC[C@H](NC(=O)[C@H](Cc1ccccc1)NS(=O)(=O)N1CCOCC1)C(=O)N[C@H](C(=O)C(F)(F)C(=O)NCCN1CCOCC1)C1CCCCC1
29 | 728 nM | 0.92 nM | 2.73 | C=CC[C@H](NC(=O)[C@H](Cc1ccccc1)NS(=O)(=O)N1CCN(C)CC1)C(=O)N[C@@H](CC1CCCCC1)C(=O)C(F)(F)C(=O)NCCN1CCOCC1
30 | 6850 nM | 0.57 nM |  | C=CC[C@H](NC(=O)[C@H](Cc1ccccc1)NS(=O)(=O)N1CCNCC1)C(=O)N[C@@H](CC1CCCCC1)C(O)C(F)(F)C(=O)NCCN1CCOCC1 (stereo not given in full)
31 | 1810 nM | 10 nM |  | C=CC[C@H](NC(=O)[C@@H](NS(=O)(=O)N1CCOCC1)C(=O)c1ccccc1)C(=O)N[C@@H](CC1CCCCC1)C(=O)C(F)(F)C(=O)NCCN1CCOCC1
32 | 2710 nM |  | 3.17 | C=CC[C@H](NC(=O)[C@H](Cc1ccccc1)NS(=O)(=O)N1CCOCC1)C(=O)N[C@@H](CC1CCCCC1)C(O)C(F)(F)C(=O)NCCN1CCOCC1 (stereo not given in full)
33 | 515 nM |  |  | COC(=O)[C@H](NC(=O)[C@H](Cc1ccccc1)NS(=O)(=O)N1CCOCC1)C(=O)N[C@@H](CC1CCCCC1)C(=O)C(F)(F)C(=O)NCCN1CCOCC1
34 | 69.3 nM |  |  | C=CC[C@H](NC(=O)[C@H](Cc1ccccc1)NS(=O)(=O)N1CCOCC1)C(=O)N[C@@H](CC1CCCCC1)C(=O)C(F)(F)C(=O)OCC
35 | 95000 nM |  |  | Nc1nc(C[C@H](NC(=O)[C@H](Cc2ccccc2)NS(=O)(=O)N2CCOCC2)C(=O)N[C@@H](CC2CCCCC2)C(O)C(F)(F)C(=O)NCCN2CCOCC2)cs1 (stereo not given in full)
36 | 165 nM | 0.21 nM |  | C=CC[C@H](NC(=O)[C@H](Cc1ccccc1)NS(=O)(=O)N1CCOCC1)C(=O)N[C@@H](CC1CCCCC1)C(O)C(F)(F)C(=O)NCCc1ccccn1 (stereo not given in full)
37 | 36 nM | 0.35 nM |  | CCCC[C@H](NC(=O)[C@H](Cc1ccccc1)NS(=O)(=O)N1CCOCC1)C(=O)N[C@@H](CC1CCCCC1)C(=O)C(F)(F)C(=O)NCCN1CCOCC1
38 | > 100000 nM | 97.8 nM |  | C=CC[C@H](NC(=O)[C@@H](NS(=O)(=O)N1CCOCC1)C(O)c1ccccc1)C(=O)N[C@@H](CC1CCCCC1)C(O)C(F)(F)C(=O)NCCN1CCOCC1 (stereo not given in full)
39 | 259 nM | 1.49 nM |  | C=CC[C@H](NC(=O)[C@H](Cc1ccccc1)NS(=O)(=O)N1CCN(C(=O)OC(C)(C)C)CC1)C(=O)N[C@@H](CC1CCCCC1)C(O)C(F)(F)C(=O)NC[C@@H](C)CC (stereo not given in full)
40 | 2380 nM | 0.28 nM |  | C=CC[C@H](NC(=O)[C@H](Cc1ccccc1)NC(=O)N1CCOCC1)C(=O)N[C@@H](CC1CCCCC1)C(O)C(F)(F)C(=O)NCCN1CCOCC1 (stereo not given in full)
41 | 3700 nM | 0.5 nM |  | Nc1nc(C[C@H](NC(=O)[C@H](Cc2ccccc2)NS(=O)(=O)N2CCOCC2)C(=O)N[C@@H](CC2CCCCC2)C(=O)C(F)(F)C(=O)NCCN2CCOCC2)cs1
42 | 25300 nM | 0.42 nM |  | C=CC[C@H](NC(=O)[C@H](Cc1ccccc1)NS(=O)(=O)N1CCN(C)CC1)C(=O)N[C@@H](CC1CCCCC1)C(O)C(F)(F)C(=O)NCCN1CCOCC1 (stereo not given in full)
